Source: PubChem BioAssay
Only some compounds are listed: those with a hit (about 4.6% of all), similar ones and a draw of the others.
Calb biofilm kill = mixture kills Candida albicans biofilm cells; C. albicans biofilm persisters + clotrimazole, fluorescence viability; primary screen in compound mixtures of four per well; inhibition, % at 7.6 µM; 120,000 tested, 0.02% active; AID 1242;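 active = inhibition above 30.3% in the primary screen of four-compound pools, then above 30% when the compound was retested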;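 also: compounds exposed to preformed 24 h biofilms for 48 h; 0% = untreated biofilm control and 100% = clotrimazole plus chlorhexidine kill blank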
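Assay system: C. albicans biofilms / Medium: RPMI/MOPS medium, pH 7.0 / Schedule: biofilm formation 24 h, compound exposure 48 h, 37 °C / Measured by: Alamar Blue fluorescence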
WT yeast gro inh = growth inhibition of WT yeast, mitochondrial fusion screen; inhibition, % at 10 µM; mitochondrial fusion phenotypic screen, WT strain; 190,000 tested, 2.1% active; in the data active = inhibition above about 58%; tested in S. cerevisiae
NCF1 inh = inhibitors of human p47phox binding | p47phox/p22phox peptide binding, fluorescence polarization, 2 h | inhibition, % at 24.7 µM | 220,000 tested, 0.53% active;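 active = inhibition above about 30%, limit read from the data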;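 also: 0% = p47phox with labelled peptide and 100% = labelled peptide alone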
Arbovirus inh = antivirals against arbovirus infection | arbovirus infection cell-based antiviral screen | inhibition, % at 10 µM | 200,000 tested, 0.37% active; in the data active = inhibition above about 30%
RAM inhibit = yeast RAM network inhibition | AID 868 | 190,000 tested, 1.8% active | inhibition, % at 50 µM | S. cerevisiae dse1pr::URA3 reporter, 5-FOA growth OD615, 2 d; analog-sensitive cbk1-as2 kinase mutant strain;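 active = inhibition above a set limit, 3 SD over mean compound inhibition, cut at about 8.4% in these data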;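 also: 0% = DMSO-only wells with no growth and 100% = 10 µM 1-NA-PP1 full growth; inhibition rescues growth on 5-FOA so higher OD means more RAM inhibition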
Hck-Nef inh = inhibitors of human Hck kinase activated by Nef. inhibition, % at 20 µM. 220,000 tested, 0.68% active. P08631. Recombinant Hck-YEEI plus Nef, Z-Lyte FRET kinase assay;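 active = Hck-Nef kinase inhibition above about 50%, limit read from the data; inactive = inhibition below that limit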;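 also: 0% = DMSO with Hck plus Nef and 100% = Hck alone without Nef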
Target sequence (P08631 whole entry, looked up): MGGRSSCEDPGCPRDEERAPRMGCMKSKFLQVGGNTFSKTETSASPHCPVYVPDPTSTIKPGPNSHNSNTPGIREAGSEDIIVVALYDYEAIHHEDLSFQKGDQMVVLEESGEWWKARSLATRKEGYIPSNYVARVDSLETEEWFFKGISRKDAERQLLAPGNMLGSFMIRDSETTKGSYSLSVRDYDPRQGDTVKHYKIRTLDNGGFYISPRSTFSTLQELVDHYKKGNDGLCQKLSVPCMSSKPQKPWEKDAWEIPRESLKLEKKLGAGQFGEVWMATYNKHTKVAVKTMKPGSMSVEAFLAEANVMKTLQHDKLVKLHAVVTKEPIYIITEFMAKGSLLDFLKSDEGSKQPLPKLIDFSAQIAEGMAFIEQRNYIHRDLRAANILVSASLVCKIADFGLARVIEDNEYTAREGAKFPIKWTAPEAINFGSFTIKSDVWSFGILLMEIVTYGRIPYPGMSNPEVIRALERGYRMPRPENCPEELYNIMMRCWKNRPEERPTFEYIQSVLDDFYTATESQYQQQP
Starred values were filed as active, the others as inactive; nt = not tested or not shown.

SMILES	Calb biofilm kill	WT yeast gro inh	NCF1 inh	Arbovirus inh	RAM inhibit	Hck-Nef inh
O=C(/C(=C(\O)c1ccccc1)c1nc2ccccc2[nH]1)c1ccccc1	26	nt	-7	nt	nt	25
O=c1c2c([N+](=O)[O-])cc([N+](=O)[O-])cc2sn1-c1ccc(Br)cc1	17	58	74*	-9	2	-9
CC(C)Cc1csc(NC(=O)c2ccccc2Cl)c1C(=O)O	20	-29	-35	66*	7	1
CCOC(=O)c1ccc(NC(=O)CSc2nnc(-c3cccs3)n2CC)cc1	nt	3	-8	3	1	1
CCOC1(c2ccccc2)OC(=O)c2ccccc21 (stereo not given)	7	-8	-7	-3	1	4
Cc1ccc2nc3c(cc(C(=O)NCCCn4ccnc4)n3C)c(=O)n2c1	nt	5	-8	-2	1	35
COc1cc(S(=O)(=O)N(C)C2CCCCC2)c(C)cc1C	15	59*	7	2	1	-17
O=C(C1=C[C@H](c2ccc3c(c2)OCO3)C[C@H](OCc2ccc(CO)cc2)O1)N1CCOCC1	12	7	-11	-3	10*	4
CN(CC(=O)Nc1ccccc1Sc1ccccc1)C1CCCCC1	15	76*	9	-10	1	7
Oc1ccccc1CNCCCNCc1ccccc1O	nt	0	3	44*	-1	1
O=C(O)CNC(=O)c1ccccc1Br	15	12	-10	4	0	19
O=C1NC(=O)/C(=C\c2ccc(OCc3cccc([N+](=O)[O-])c3)cc2)N1	6	-15	4	-8	2	29
CC(C)c1cccc(C(C)C)c1NC(=O)c1ccc(OCC(=O)NCc2ccccc2)cc1	11	0	6	-19	1	2
O=C(CN1CCCCC1)Nc1c2c(nc3ccccc13)N(c1ccccc1)CC2	-4	-12	23	14	2	91*
COc1cnc(-c2ccccn2)nc1Oc1ccccc1Cl	nt	61*	-6	-32	0	2
CCN(CC)CC(=O)Nc1sc(C)c(C)c1C(=O)c1ccc(C)cc1	15	9	-3	-2	2	21
COc1ccc([N+](=O)[O-])cc1NC(=O)Cc1noc2ccccc12	12	4	-7	-9	4	-4
O=C(Oc1cc(Cl)ccc1Cl)c1ccc(N2CCOCC2)c([N+](=O)[O-])c1	14	10	-17	-5	6	2
O=C(c1ccc(Cl)cc1)C(Cn1cncn1)C(Sc1ccccc1)c1ccccc1 (stereo not given)	nt	33	1	-1	9.8*	-9
CCOCCCNC(=S)NCCCNc1nc2c(C)c(C)ccc2cc1C#N	4	74*	-10	-24	5	35
CC(C)(CC(=O)O)CC(=O)NCc1c(Cl)cccc1Sc1ccc(Cl)cc1	25	nt	-9	nt	nt	17
O=C(C[n+]1ccccc1)c1ccc(-c2ccccc2)cc1	11	10	-1	-17	1	14
COc1ccc(Oc2ccc(/C=C/C(=O)c3ccc(O)cc3)cc2[N+](=O)[O-])cc1	18	28	-24	-35	11*	-4
COC(=O)C1=C(C(=O)OC)[C@@H]2N(C)c3ccc(OC)cc3[C@@]23C[C@@H](C(=O)OC)N=C3N1	14	nt	2	nt	nt	27
O=C(O)c1ccccc1Nc1ccccc1C(=O)O	nt	3	-11	6	4	-1
COc1ccc(C(=O)/C=C/C(=O)N(CC(=O)NC2CCCCC2)CC2CCCO2)c(O)c1 (stereo not given)	7	36	-4	-5	1	-8
CC(C)c1ccc(OCC(=O)NC(=S)Nc2ccc3c4c(cccc24)CC3)cc1	nt	5	-7	1	9.1*	1
CC(C)C[C@H](NC(=O)c1nc[nH]c1C(=O)N1CCN(C(=O)OC(C)(C)C)CC1)C(=O)OC(C)(C)C	18	10	nt	32*	2	4
CCCS(=O)(=O)Nc1cc(C(F)(F)F)ccc1OCCOC	nt	12	-23	5	3	2
Cc1cc(C)cc(NC(=O)c2c(C)nc3ccccn23)c1	12	16	2	0	0	26
